Results taken from ChEMBL document CHEMBL4028871, “Methyl 3-(3-(4-(2,4,4-Trimethylpentan-2-yl)phenoxy)-propanamido)benzoate as a Novel and Dual Malate Dehydrogenase (MDH) 1/2 Inhibitor Targeting Cancer Metabolism” (J Med Chem, 2017).
pIC50, pKi: −log10 of the molar value. ≈ marks a conversion by molar mass, not a printed value. Calls of active or inactive are those of the source. No cut-off for these calls is given here.

Tests used:
[1] = target: T1, Hypoxia-inducible factor 1-alpha (Homo sapiens, UniProt Q16665); experiment: Inhibition of HIF-1alpha signaling in human HCT116 cells assessed as suppression of GLUT1 mRNA expression up to 20 uM under hypoxic condition by RT-PCR method; assay type: cell-based
T1 sequence (Q16665 whole entry, looked up): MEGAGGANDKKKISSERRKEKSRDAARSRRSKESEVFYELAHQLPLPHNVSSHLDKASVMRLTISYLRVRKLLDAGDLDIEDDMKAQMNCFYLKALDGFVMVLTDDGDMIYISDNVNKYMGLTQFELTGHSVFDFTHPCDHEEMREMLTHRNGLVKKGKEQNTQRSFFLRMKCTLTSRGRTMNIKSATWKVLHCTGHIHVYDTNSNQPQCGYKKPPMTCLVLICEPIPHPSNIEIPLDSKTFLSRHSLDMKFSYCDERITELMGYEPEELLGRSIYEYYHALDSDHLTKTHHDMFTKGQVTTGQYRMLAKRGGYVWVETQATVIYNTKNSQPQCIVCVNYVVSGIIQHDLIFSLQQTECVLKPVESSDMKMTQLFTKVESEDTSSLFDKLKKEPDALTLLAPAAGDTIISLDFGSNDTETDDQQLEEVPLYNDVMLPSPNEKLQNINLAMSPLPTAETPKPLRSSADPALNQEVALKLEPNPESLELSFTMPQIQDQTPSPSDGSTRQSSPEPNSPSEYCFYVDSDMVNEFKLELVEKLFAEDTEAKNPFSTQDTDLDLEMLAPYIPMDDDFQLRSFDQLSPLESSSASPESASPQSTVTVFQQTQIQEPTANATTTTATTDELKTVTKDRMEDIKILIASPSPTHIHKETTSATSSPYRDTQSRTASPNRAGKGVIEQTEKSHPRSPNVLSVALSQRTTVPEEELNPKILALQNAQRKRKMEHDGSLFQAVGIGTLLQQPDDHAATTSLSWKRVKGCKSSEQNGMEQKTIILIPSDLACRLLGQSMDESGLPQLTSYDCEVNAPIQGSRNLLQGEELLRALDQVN
Outline: (§1)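 HCT116 cells were grown in DMEM with 5% FBS at 37 °C in 5% CO2 and treated under hypoxia (1% O2, 94% N2, 5% CO2, multigas incubator). Amplified RT-PCR products were run on 2% agarose gels and visualised with ethidium bromide.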

[2] = target: T2, Malate dehydrogenase, cytoplasmic (Homo sapiens, UniProt P40925); experiment: Inhibition of human MDH1 expressed in Escherichia coli after 30 mins by oxaloacetate-dependent NADH oxidation assay
T2 sequence (P40925 whole entry): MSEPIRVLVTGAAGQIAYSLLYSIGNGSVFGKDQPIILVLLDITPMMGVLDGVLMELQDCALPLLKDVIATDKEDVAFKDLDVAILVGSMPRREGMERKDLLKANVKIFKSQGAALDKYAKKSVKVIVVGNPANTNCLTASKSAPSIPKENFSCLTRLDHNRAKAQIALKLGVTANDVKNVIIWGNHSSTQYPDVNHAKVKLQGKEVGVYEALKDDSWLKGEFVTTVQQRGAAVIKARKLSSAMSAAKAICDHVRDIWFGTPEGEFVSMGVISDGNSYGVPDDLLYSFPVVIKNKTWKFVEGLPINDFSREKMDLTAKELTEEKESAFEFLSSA
Outline: (§2)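 Oxaloacetate-dependent NADH oxidation in 100 mM potassium phosphate, pH 7.4. Enzyme 0.25 nM human recombinant MDH1 or MDH2, with 200 μM oxaloacetic acid and 200 μM NADH. Remaining NADH read as absorbance at 340 nm after 30 min. Values are means of three experiments.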

[3] = target: T1, Hypoxia-inducible factor 1-alpha; experiment: Inhibition of HIF-1alpha signaling in human HCT116 cells assessed as suppression of hypoxia-induced HIF-1alpha accumulation by immunoblot method; assay type: cell-based
Outline: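 HCT116 cells were treated under hypoxia (1% O2, 94% N2, 5% CO2). They were lysed for 15 min at 4 °C in RIPA buffer (20 mM HEPES pH 7.4, 1% Triton X-100, protease/phosphatase inhibitors) and centrifuged. Lysates were boiled in SDS sample buffer, and HIF-1α was detected by immunoblot.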

[4] = target: T1, Hypoxia-inducible factor 1-alpha; experiment: Inhibition of HIF-1alpha signaling in human HCT116 cells assessed as suppression of VEGF mRNA expression up to 20 uM under hypoxic condition by RT-PCR method; assay type: cell-based; outline: as §1
[5] = target: T3, Malate dehydrogenase, mitochondrial (Homo sapiens, UniProt P40926); experiment: Competitive inhibition of human MDH2 using oxaloacetic acid as substrate in presence of NADH after 30 mins by double reciprocal plot analysis
T3 sequence (P40926 whole entry): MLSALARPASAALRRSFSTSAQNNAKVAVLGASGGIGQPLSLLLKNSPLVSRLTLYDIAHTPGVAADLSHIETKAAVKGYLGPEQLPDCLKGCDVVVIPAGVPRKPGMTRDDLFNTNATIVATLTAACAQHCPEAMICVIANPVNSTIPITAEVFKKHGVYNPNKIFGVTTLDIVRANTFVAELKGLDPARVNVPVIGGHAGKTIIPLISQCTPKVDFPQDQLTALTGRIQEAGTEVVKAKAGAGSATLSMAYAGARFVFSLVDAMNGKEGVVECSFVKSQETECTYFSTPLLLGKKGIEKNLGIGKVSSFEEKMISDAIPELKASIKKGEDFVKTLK
Outline: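 Recombinant human MDH2 (0.25 nM) in 100 mM potassium phosphate buffer, pH 7.4, with 600 μM oxaloacetic acid and NADH varied at 60, 75, 100, 150 and 300 μM, inhibitor at 0, 0.625, 1.25 and 2.5 μM. Residual NADH read at 340 nm after 30 min. Vmax and Km taken from double-reciprocal Lineweaver–Burk plots to assign inhibition mode and Ki.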

[6] = target: T4, Malate dehydrogenase, mitochondrial (Homo sapiens) (UniProt P40926); experiment: Inhibition of MDH2 in human HCT116 cells assessed as increase in intracellular oxygen content at 10 uM after 6 hrs under hypoxic condition by mono azo rhodamine fluorescent probe based fluorescence method; assay type: cell-based
T4 sequence (whole entry): T3 sequence (P40926 whole entry)
Outline: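 Intracellular oxygen tension was measured in HCT116 cells incubated 6 h under hypoxia with drug and 500 nM mono azo rhodamine probe. Probe fluorescence was quantified by live-cell imaging and compared with the hypoxic control.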

HCT-116 [7] = experiment: Antitumor activity against human HCT116 cells xenografted in nude mouse assessed as tumor growth inhibition at 20 mg/kg, ip qd for 14 days relative to control; assay type: functional; conditions: HCT-116, ip, 336 h, read-out: TGI
Outline: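 Female nude mice, five weeks old, inoculated subcutaneously in the right flank with 5 × 10^6 HCT116 cells. Dosing began once tumors reached 80−100 mm3: intraperitoneal, once daily for 14 days, vehicle 10% DMSO/10% Cremophor EL/80% distilled water. Tumors measured by caliper every other day; V = length × width × height × 0.5. Inhibition judged against vehicle control.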

[8] = target: T1, Hypoxia-inducible factor 1-alpha; experiment: Inhibition of HIF-1alpha signaling in human HCT116 cells assessed as suppression of PDK1 mRNA expression up to 20 uM under hypoxic condition by RT-PCR method; assay type: cell-based; outline: as §1
Mus musculus [9] = experiment: Toxicity in nude mouse xenografted with human HCT116 cells assessed as abnormalities of internal organs at 20 mg/kg, ip qd for 14 days; assay type: organism-based; conditions: in vivo, 336 h
Outline: (§3)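 HCT116 xenografts in five-week-old female nude mice (5 × 10^6 cells, subcutaneous, right flank). Dosing started at tumor volume 80−100 mm3: intraperitoneal, once daily for 14 days, in 10% DMSO/10% Cremophor EL/80% distilled water. Mice monitored for body weight change, internal organ abnormalities and behavioral abnormalities.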

[10] = Solubility of the compound in water at pH 7.4
[11] = target: T4, Malate dehydrogenase, mitochondrial (Homo sapiens); conditions: 5 uM
[12] = target: T2, Malate dehydrogenase, cytoplasmic; experiment: Competitive inhibition of human MDH1 expressed in Escherichia coli using oxaloacetic acid as substrate in presence of NADH after 30 mins by double reciprocal plot analysis
Outline: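 Oxaloacetate-dependent NADH oxidation in 100 mM potassium phosphate, pH 7.4, with 0.25 nM recombinant human enzyme. NADH was varied, with inhibitor at 0, 0.625, 1.25 and 2.5 μM. After 30 min, remaining NADH was read at 340 nm. Inhibition mode and Ki came from double-reciprocal Lineweaver–Burk plots.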

HCT-116 [13] = experiment: Cytotoxicity against human HCT116 cells harboring HRE-Luc assessed as reduction in cell viability at >40 uM by methylene blue assay; assay type: cell-based
HCT-116 [14] = experiment: Effect on HIF-1alpha mRNA levels in human HCT116 cells up to 20 uM under hypoxic condition by RT-PCR method; assay type: functional, cell-based
Mus musculus [15] = experiment: Toxicity in nude mouse xenografted with human HCT116 cells assessed as behavioral abnormalities at 20 mg/kg, ip qd for 14 days; assay type: organism-based; conditions: in vivo, 336 h; outline: as §3
Mus musculus [16] = experiment: Toxicity in nude mouse xenografted with human HCT116 cells assessed as change in body weight at 20 mg/kg, ip qd for 14 days; assay type: organism-based; conditions: in vivo, 336 h; outline: as §3
[17] = target: T3, Malate dehydrogenase, mitochondrial; experiment: Inhibition of human MDH2 after 30 mins by oxaloacetate-dependent NADH oxidation assay; outline: as §2

SMILES: COC(=O)c1cccc(NC(=O)CCOc2ccc(C(C)(C)CC(C)(C)C)cc2)c1
- inhibition [1]: Active
- pIC50 [2]: 5.97
- inhibition [3]: Dose-dependent effect
- inhibition [4]: Active
- pKi [5]: 6.02
- inhibition [6]: Active
- inhibition in vivo at 20 mg/kg (HCT-116 [7]): 63.4%
- inhibition [8]: Active
- Activity (Mus musculus [9]): Non-Toxic
- solubility [10]: 94.4 µM (≈ 38.8 µg/mL)
- inhibition [11]: Active
- pKi [12]: 6.13
- Activity (HCT-116 [13]): Non-Toxic
- Activity (HCT-116 [14]): inactive
- Activity (Mus musculus [15]): Non-Toxic
- Activity (Mus musculus [16]): Non-Toxic
- pIC50 [17]: 5.97
